A selection: hits, their analogues and other compounds. The true share with any hit is near 3.7%.
KCNQ1 inh: inhibitors of human KCNQ1 potassium channel | B-score at 10 µM | CHO-K1 KCNQ1, FluxOR thallium flux fluorescence; active compounds read high | 310,000 tested, 1.3% active | AID 2642 | P51787;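 active = compounds whose thallium flux B-score, printed positive for inhibition, exceeds three library SD while starting fluorescence stays within three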;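 note: channel opened by potassium depolarization with thallium stimulus after 20 min compound exposure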
Target sequence (P51787 whole entry, looked up): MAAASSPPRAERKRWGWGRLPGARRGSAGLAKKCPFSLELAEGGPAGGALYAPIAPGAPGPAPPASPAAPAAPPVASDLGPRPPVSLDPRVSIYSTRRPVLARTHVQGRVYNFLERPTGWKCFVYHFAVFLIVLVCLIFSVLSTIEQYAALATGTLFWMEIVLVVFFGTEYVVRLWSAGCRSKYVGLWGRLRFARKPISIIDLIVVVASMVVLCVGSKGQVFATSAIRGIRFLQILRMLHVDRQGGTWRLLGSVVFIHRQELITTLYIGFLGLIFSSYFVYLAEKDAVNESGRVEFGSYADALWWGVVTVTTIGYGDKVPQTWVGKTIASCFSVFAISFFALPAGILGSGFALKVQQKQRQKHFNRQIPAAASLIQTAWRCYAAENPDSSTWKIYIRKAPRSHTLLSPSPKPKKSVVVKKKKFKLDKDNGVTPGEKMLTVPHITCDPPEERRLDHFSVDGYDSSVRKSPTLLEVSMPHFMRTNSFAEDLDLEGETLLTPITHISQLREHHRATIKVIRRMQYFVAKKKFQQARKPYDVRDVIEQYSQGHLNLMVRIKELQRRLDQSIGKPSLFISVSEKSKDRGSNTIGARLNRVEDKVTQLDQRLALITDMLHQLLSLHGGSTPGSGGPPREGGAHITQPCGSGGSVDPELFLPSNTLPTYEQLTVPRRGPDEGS
KCNK9 block: inhibitors of human KCNK9 two-pore domain potassium channel | B-score at 10 µM | Q9NPC2 | 310,000 tested, 1.2% active | HEK293 KCNK9, FluxOR thallium flux fluorescence; active compounds read low | AID 488922;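 active = ratio B-score over 3 SD below the library mean, with starting fluorescence within 5 SD of its mean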;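 note: negative B-score means less thallium flux so channel inhibition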
hERG protect: compounds protecting human hERG from proarrhythmic drug block; Q12809; CHO-hERG, FluxOR thallium flux, dofetilide IC70 present; activation (rescue from dofetilide block), less the hit threshold, % at 10 µM; 310,000 tested, 0.51% active;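 active = activation above the mean of controls blocked by dofetilide plus 5 SD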;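 note: thallium influx through hERG after potassium depolarization seen as dye fluorescence rise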
KCNK3 block: human KCNK3 channel inhibition, primary screen; CHO-KCNK3 thallium flux, FluxOR fluorescence; active compounds read low; 340,000 tested, 0.84% active; B-score at 10 µM; AID 602410; O14649;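 active = B-score under library mean minus 4 SD, starting fluorescence ratio at most library mean plus 5 SD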;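 note: more negative B-score means stronger inhibition of thallium flux through KCNK3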
Kir21 inh: inhibitors of mouse Kir2.1 inward-rectifier potassium channel | HEK293-Kir2.1, FluxOR thallium flux fluorescence; active compounds read low | B-score at 10 µM | 310,000 tested, 0.85% active | AID 1672;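 active = fluorescence ratio B-score at or below minus 3 SD of library scores, with starting-brightness B-score within 2 SD, cut at about -4.2 in these data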;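 note: channel flux triggered by added potassium and thallium sulfate stimulus; B-score of peak minus minimum fluorescence over baseline after thallium stimulus; more negative B-score means stronger Kir2.1 block with less thallium influx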
KCNQ1 act: human KCNQ1 channel potentiation or activation; P51787; CHO-K1 KCNQ1, thallium flux FluxOR fluorescence; active compounds read high; B-score at 10 µM; 310,000 tested, 0.35% active;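 active = fluorescence ratio B-score, a plate-corrected score, at least three library SD, with initial intensity B-score within 5 SD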
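assay system = CHO-K1 cells stably expressing KCNQ1 | medium = assay buffer, equal DMSO in all wells | timing = 37 °C overnight plating, 90-min dark dye load, 20-min compound pretreatment | measured by = kinetic FluxOR thallium fluorescence, 10-s 1-Hz baseline, 110-s post-stimulus read | measure = fluorescence change relative to baseline, converted to B score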
KCNQ1 inh valid: confirmation of human KCNQ1 potassium channel inhibitors | 1,600 tested, 93% active | shares compounds with KCNQ1 inh | KCNQ1 cell line, FluxOR thallium flux fluorescence | inhibition, % at 10 µM;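 active = primary screen active, with duplicate mean exceeding buffer control mean plus 3 SD of buffer wells, cut at about 28% in these data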;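 note: 0% = buffer control ratio and 100% = XE991 inhibitor control ratio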
CHO Tl flux: activity in parental CHO cells lacking KCNQ1; shares compounds with KCNQ1 inh; fluorescence ratio (Tl flux) at 10 µM; 1,600 tested, 21% active; AID 588366; parental CHO-K1, FluxOR thallium flux fluorescence ratio; active compounds read low; zero means no signal rise above baseline;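 active = mean of duplicate thallium-flux fluorescence ratios in parental host cells more than 5 SD below the buffer control mean, cut at about 0.38 in these data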;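 note: ratio is peak minus minimum fluorescence divided by baseline fluorescence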
KCNQ1 ephys val: blocks human KCNQ1 current in automated patch clamp. shares compounds with KCNQ1 inh. KCNQ1-CHO cells. calls only at 10 µM. 490 tested, 20% active. AID 624120;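 active = KCNQ1 current drop exceeding 3 SD of negative control wells, seen in both duplicate runs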;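 note: steady state current during a 2 s step from -80 to +40 mV; negative values mean current inhibition and positive values mean potentiation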
KCNQ2 spec: KCNQ1 inhibitor that also blocks rat KCNQ2 channel; shares compounds with KCNQ1 inh; KCNQ2 cells, FluxOR thallium flux fluorescence; inhibition, % at 10 µM; 1,600 tested, 71% active;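 active = mean percent inhibition of the KCNQ2 thallium signal more than 5 SD above the buffer-only control wells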;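 note: KCNQ2 expressed in CHO cells; 0% = buffer control wells and 100% = XE-991 inhibitor control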
KCNQ1 KCNE1 spec: selectivity of KCNQ1 inhibitors: inhibition of human KCNQ1/KCNE1 channel; shares compounds with KCNQ1 inh; KCNQ1/KCNE1 cells, FluxOR thallium flux fluorescence; inhibition, % at 10 µM; 1,600 tested, 77% active;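 active = mean percent inhibition of duplicate wells above the buffer-only control mean plus 3 SD of those controls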;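 note: 0% = buffer only wells and 100% = XE-991 inhibitor control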
Numbers without * were called inactive.

What do the screens show for `O=C(O)CCC(=O)Nc1cccc(-c2nnc(-c3ccccc3)o2)c1`?
KCNQ1 inh: inactive; KCNK9 block: inactive; hERG protect: -1; KCNK3 block: inactive; Kir21 inh: 1.9; KCNQ1 act: inactive

How did O=C(c1cc(-c2cccs2)nn1-c1ccccc1)N1CCN(S(=O)(=O)c2ccccc2)CC1 do in these assays?
KCNQ1 inh: 7*; KCNK9 block: inactive; hERG protect: -17; KCNK3 block: inactive; Kir21 inh: -0.17; KCNQ1 act: inactive; KCNQ1 inh valid: 60*; CHO Tl flux: 0.48; KCNQ2 spec: 91%*; KCNQ1 KCNE1 spec: 100%*

Results for CCC(=O)Nc1ccccc1C(=O)OC(c1ccccc1)c1ccccc1 ?
KCNQ1 inh: inactive; KCNK9 block: inactive; hERG protect: -12; KCNK3 block: inactive; Kir21 inh: -0.51; KCNQ1 act: inactive

How did COc1ccccc1C1CCN(C(=O)C2CCCCC2)CC1 do in these assays?
KCNQ1 inh: inactive; KCNK9 block: inactive; hERG protect: -5; KCNK3 block: inactive; Kir21 inh: -1.1; KCNQ1 act: inactive

What do the screens show for `CCn1cc(CCC(=O)NCCN2CCOCC2)c2ccccc21`?
KCNQ1 inh: inactive; KCNK9 block: inactive; hERG protect: -3; KCNK3 block: inactive; Kir21 inh: 0.02; KCNQ1 act: inactive

How did COc1ccc(N(CC(=O)NCc2ccc(Cl)cc2)S(=O)(=O)c2c(C)n[nH]c2C)cc1 do in these assays?
KCNQ1 inh: 7*; KCNK9 block: inactive; hERG protect: -22; KCNK3 block: inactive; Kir21 inh: -0.03; KCNQ1 act: inactive; KCNQ1 inh valid: 58*; CHO Tl flux: 0.49; KCNQ2 spec: 75%*; KCNQ1 KCNE1 spec: 60%*

Results for C/C(O)=c1/ccc2cccc3nc(C)nc1c23 ?
KCNQ1 inh: 8*; KCNK9 block: inactive; hERG protect: -28; KCNK3 block: inactive; Kir21 inh: -9; KCNQ1 act: inactive; KCNQ1 inh valid: 117*; CHO Tl flux: 0.25*; KCNQ2 spec: inactive; KCNQ1 KCNE1 spec: inactive

Results for O=C(NC(=S)N1CCCC1)c1ccc(Cl)cc1Cl ?
KCNQ1 inh: inactive; KCNK9 block: inactive; hERG protect: 1; KCNK3 block: inactive; Kir21 inh: -0.23; KCNQ1 act: inactive

What do the screens show for `CCOC(=O)[C@@H]1[C@H]2COc3cc(OC)ccc3[C@H]2N2C(=O)N(c3ccc(C)cc3)C(=O)[C@]12C`?
KCNK3 block: inactive

Results for CC(C)NC(=O)c1onc(CSc2ccc(C(C)C)cc2)c1C(=O)O ?
KCNQ1 inh: 10*; KCNK9 block: inactive; hERG protect: -17; KCNK3 block: inactive; Kir21 inh: -0.24; KCNQ1 act: inactive; KCNQ1 inh valid: 88*; CHO Tl flux: 0.47; KCNQ2 spec: 73%*; KCNQ1 KCNE1 spec: 42%*

Results for CCN1C(=O)c2cccc3c(N)ccc(c23)C1=O ?
KCNQ1 inh: 24*; KCNK9 block: inactive; hERG protect: -42; KCNK3 block: inactive; Kir21 inh: -23; KCNQ1 act: inactive; KCNQ1 inh valid: active; CHO Tl flux: 0.011*; KCNQ2 spec: inactive; KCNQ1 KCNE1 spec: inactive

Results for O=C(Nc1ccc(N2CCN(C(=O)c3ccco3)CC2)c(Cl)c1)c1cc2ccccc2o1 ?
KCNQ1 inh: 6*; KCNK9 block: inactive; hERG protect: -18; KCNK3 block: inactive; Kir21 inh: 0.62; KCNQ1 act: inactive; KCNQ1 inh valid: 78*; CHO Tl flux: 0.41; KCNQ2 spec: 108%*; KCNQ1 KCNE1 spec: 142%*

What do the screens show for `COc1ccc(NC(=O)c2sc3ncn(CC(=O)N4CCCCC4)c(=O)c3c2C)cc1OC`?
KCNQ1 inh: inactive; KCNK9 block: inactive; hERG protect: -10; KCNK3 block: inactive; Kir21 inh: -0.47; KCNQ1 act: inactive

How did O=C(c1cc(-c2ccccc2)nn1-c1ccccc1)N1CCN(S(=O)(=O)c2ccc(F)cc2)CC1 do in these assays?
KCNQ1 inh: 6*; KCNK9 block: inactive; hERG protect: -10; KCNK3 block: inactive; Kir21 inh: 1.2; KCNQ1 act: inactive; KCNQ1 inh valid: 57*; CHO Tl flux: 0.46; KCNQ2 spec: 81%*; KCNQ1 KCNE1 spec: 37%*

What do the screens show for `O=C(COC(=O)c1ccccc1Cc1ccccc1)Nc1ccc(SC(F)F)cc1`?
KCNQ1 inh: 7*; KCNK9 block: inactive; hERG protect: -8; KCNK3 block: inactive; Kir21 inh: 0.76; KCNQ1 act: inactive; KCNQ1 inh valid: 86*; CHO Tl flux: 0.41; KCNQ2 spec: 128%*; KCNQ1 KCNE1 spec: 101%*

How did CCOc1ccc(C(=O)Nc2cc(S(=O)(=O)Nc3ccccc3Cl)ccc2N2CCOCC2)cc1 do in these assays?
KCNQ1 inh: inactive; KCNK9 block: inactive; hERG protect: 1; KCNK3 block: inactive; Kir21 inh: 1.3; KCNQ1 act: inactive

How did N/C(=N\S(=O)(=O)c1cc(C(F)(F)F)cc(C(F)(F)F)c1)c1ccc(Cl)cc1 do in these assays?
KCNQ1 inh: 7*; KCNK9 block: inactive; hERG protect: -10; KCNK3 block: inactive; Kir21 inh: 0.14; KCNQ1 act: inactive; KCNQ1 inh valid: 0; CHO Tl flux: 0.41; KCNQ2 spec: inactive; KCNQ1 KCNE1 spec: inactive

How did COC(=O)C1=C(C)N(C)C(C)=C(C(=O)OC)C1c1ccncc1 do in these assays?
KCNQ1 inh: inactive; KCNK9 block: inactive; hERG protect: -14; KCNK3 block: inactive; Kir21 inh: -0.67; KCNQ1 act: inactive

Results for O=C(c1cc(COc2cccc(C(F)(F)F)c2)on1)N1CCC(c2ccncc2)CC1 ?
KCNQ1 inh: 12*; KCNK9 block: inactive; hERG protect: -15; KCNK3 block: inactive; Kir21 inh: -0.58; KCNQ1 act: inactive; KCNQ1 inh valid: 128*; CHO Tl flux: 0.47; KCNQ1 ephys val: inactive; KCNQ2 spec: 80%*; KCNQ1 KCNE1 spec: 106%*

Source: PubChem BioAssay (Johns Hopkins Ion Channel Center)
